hERG rescue – compounds protecting human hERG from proarrhythmic drug block; Q12809; CHO-hERG, FluxOR thallium flux, dofetilide IC70 present; activation (rescue from dofetilide block), less the hit threshold, % at 10 µM; actives 0.51% (n = 310,000); AID 1511;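 active means activation above the mean of controls blocked by dofetilide plus 5 SD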;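 further: thallium influx through hERG after potassium depolarization seen as dye fluorescence rise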
KCNK3 block – human KCNK3 channel inhibition, primary screen; O14649; CHO-KCNK3 thallium flux, FluxOR fluorescence; stronger effect = lower value; B-score at 10 µM; actives 0.84% (n = 340,000); AID 602410;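 active means B-score under library mean minus 4 SD, starting fluorescence ratio at most library mean plus 5 SD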;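 further: more negative B-score means stronger inhibition of thallium flux through KCNK3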
Target sequence (O14649 whole entry, looked up): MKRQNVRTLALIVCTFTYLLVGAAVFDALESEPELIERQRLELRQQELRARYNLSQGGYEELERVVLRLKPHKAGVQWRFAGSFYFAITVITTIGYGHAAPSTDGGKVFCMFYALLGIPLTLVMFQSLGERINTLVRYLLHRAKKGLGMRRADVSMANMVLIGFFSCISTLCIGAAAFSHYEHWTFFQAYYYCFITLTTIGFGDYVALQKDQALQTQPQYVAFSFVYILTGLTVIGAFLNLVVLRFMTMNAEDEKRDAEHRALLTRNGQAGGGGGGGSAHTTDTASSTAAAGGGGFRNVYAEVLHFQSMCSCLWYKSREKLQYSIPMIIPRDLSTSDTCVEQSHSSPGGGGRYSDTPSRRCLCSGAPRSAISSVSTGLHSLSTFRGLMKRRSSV
KCNQ1 inh – blocks the human KCNQ1 potassium channel; P51787; CHO-K1 KCNQ1, FluxOR thallium flux fluorescence; stronger effect = higher value; B-score at 10 µM; actives 1.3% (n = 310,000); AID 2642;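 active means compounds whose thallium flux B-score, printed positive for inhibition, exceeds three library SD while starting fluorescence stays within three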;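 further: channel opened by potassium depolarization with thallium stimulus after 20 min compound exposure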
KCNK9 inh – blocks the human KCNK9 two-pore domain potassium channel | Q9NPC2 | HEK293 KCNK9, FluxOR thallium flux fluorescence; stronger effect = lower value | B-score at 10 µM | actives 1.2% (n = 310,000) | AID 488922;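 active means ratio B-score over 3 SD below the library mean, with starting fluorescence within 5 SD of its mean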;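 further: negative B-score means less thallium flux so channel inhibition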
KCNQ1 act – human KCNQ1 channel potentiation or activation | P51787 | CHO-K1 KCNQ1, thallium flux FluxOR fluorescence; stronger effect = higher value | B-score at 10 µM | actives 0.35% (n = 310,000);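 active means fluorescence ratio B-score, a plate-corrected score, at least three library SD, with initial intensity B-score within 5 SD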
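assay system = KCNQ1-transfected CHO-K1 cells | medium = assay buffer with matched DMSO | probe or stimulus = depolarizing K+/Tl+ stimulus, K2SO4 and Tl2SO4 each 12.5 mM in 5x stock | dosing = single dose | incubation = dye 90 min, compound 20 min, room temperature | detection = kinetic FluxOR fluorescence, 10 s baseline plus 110 s post-stimulus | evaluation = ratio B score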
Kir21 block – Kir2.1 (mouse) channel inhibition. P35561. HEK293-Kir2.1, FluxOR thallium flux fluorescence; stronger effect = lower value. B-score at 10 µM. actives 0.85% (n = 310,000). AID 1672;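 active means fluorescence ratio B-score at or below minus 3 SD of library scores, with starting-brightness B-score within 2 SD, cut at about -4.2 in these data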;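 further: channel flux triggered by added potassium and thallium sulfate stimulus; B-score of peak minus minimum fluorescence over baseline after thallium stimulus; more negative B-score means stronger Kir2.1 block with less thallium influx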
KCNK9 block conf – confirmation of human KCNK9 potassium channel inhibitors | AID 492992 | inhibition, % at 10 µM | HEK293 KCNK9 cells, FluxOR thallium flux fluorescence | actives 43% (n = 4,900) | shares compounds with KCNK9 inh;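 active means thallium signal inhibited by more than 5 SD of the compound-free buffer control wells, on both duplicate plates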
Kir21 sel – tests whether KCNK9 modulators also affect mouse Kir2.1; inhibition, % at 10 µM; actives 4% (n = 4,900); shares compounds with KCNK9 inh; Kir2.1 cells, FluxOR thallium flux fluorescence; AID 492993;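 active means thallium signal drop more than 5 SD beyond the mean of the no-compound control wells, seen in both duplicate plates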;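 further: signal is fluorescence rise after thallium addition divided by baseline fluorescence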
HEK293 Tl ctr – non-induced cell nonspecific activity of KCNK9 modulators; shares compounds with KCNK9 inh; non-induced KCNK9-HEK293, FluxOR thallium flux; inhibition, % at 10 µM; actives 40% (n = 4,900); AID 492997;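 active means thallium signal drop beyond 5 SD of the untreated control mean, on both duplicate plates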
KCNK3 inh conf – human KCNK3 channel inhibition, confirmation assay | shares compounds with KCNK3 block | actives 99% (n = 2,400) | CHO-KCNK3 thallium flux, FluxOR fluorescence; 0% buffer, 100% carvedilol maximal block | ratio percent of control, % at 10 µM;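 active means ratio percent of control, averaged over triplicates, above buffer control mean plus 5 SD, cut at about 64% in these data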;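 further: ratio is the fluorescence rise from min to max over baseline after thallium stimulus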
KCNK3 noninduced – KCNK3 inhibitor counter-screen hit in non-induced cells; non-induced KCNK3 parental cells, FluxOR thallium flux; stronger effect = lower value; thallium flux ratio (lower = more inhibition) at 10 µM; AID 651747; shares compounds with KCNK3 block; actives 40% (n = 2,400);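 active means thallium flux ratio, averaged over three wells, more than 5 SD below the buffer control mean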;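 further: host cells are CHO cells without KCNK3 induction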
Numbers stand for hits. Hits are enriched below; roughly 3.7% of the tested compounds scored in any of these assays.

Screening O=C(CSCC(=O)N1CCCc2ccccc21)Nc1nc(-c2ccccc2)cs1 returned hERG rescue inactive, KCNK3 block -12, KCNQ1 inh inactive, KCNK9 inh -17, KCNQ1 act inactive, Kir21 block inactive, KCNK9 block conf 23%, Kir21 sel inactive, HEK293 Tl ctr inactive, KCNK3 inh conf 119 and KCNK3 noninduced 0.14.
CCn1cc(Cl)c(C(=O)Nc2cccc(C(F)(F)F)c2)n1 was read as hERG rescue inactive, KCNK3 block inactive, KCNQ1 inh inactive, KCNK9 inh -8.46, KCNQ1 act inactive, Kir21 block inactive, KCNK9 block conf 42.5%, Kir21 sel inactive, HEK293 Tl ctr 33.5%, KCNK3 inh conf 108.3 and KCNK3 noninduced inactive.
COc1ccccc1C(=O)Nc1cccc2c1CCCC2 was read as hERG rescue inactive, KCNK3 block inactive, KCNQ1 inh inactive, KCNK9 inh inactive, KCNQ1 act inactive and Kir21 block inactive.
`Cc1ccc(S(=O)(=O)c2nc(NCc3ccc4c(c3)OCO4)sc2Cl)cc1` gave hERG rescue inactive, KCNK3 block inactive, KCNQ1 inh inactive, KCNK9 inh -11, KCNQ1 act inactive, Kir21 block inactive, KCNK9 block conf 42%, Kir21 sel 32%, HEK293 Tl ctr 42%, KCNK3 inh conf 130 and KCNK3 noninduced 0.16.
For Cc1ccc(N2C(=O)c3ccccc3C2Nc2ccc(S(=O)(=O)N3CCCCC3)cc2)nc1 (stereo not given) the results were hERG rescue inactive, KCNK3 block -10, KCNQ1 inh inactive, KCNK9 inh -11, KCNQ1 act inactive, Kir21 block inactive, KCNK9 block conf inactive, Kir21 sel inactive, HEK293 Tl ctr 30%, KCNK3 inh conf 121 and KCNK3 noninduced 0.15.
Screening CCCN(CCC)C(=O)NC1CC(=O)N(c2ccc(OC)cc2)C1 (stereo not given) returned hERG rescue inactive, KCNK3 block inactive, KCNQ1 inh inactive, KCNK9 inh inactive, KCNQ1 act inactive and Kir21 block inactive.
For CC1(C)CC(=O)CC2(C1)NCC(c1ccccc1)c1c2[nH]c2ccccc12 (stereo not given) the results were hERG rescue inactive, KCNK3 block -9.3, KCNQ1 inh inactive, KCNK9 inh -15, KCNQ1 act inactive, Kir21 block inactive, KCNK9 block conf 64%, Kir21 sel inactive, HEK293 Tl ctr 34%, KCNK3 inh conf 99 and KCNK3 noninduced inactive.
`O=C(c1cc(-c2ccccc2)nn1-c1ccccc1)N1CCN(S(=O)(=O)c2cccc(F)c2)CC1` gave hERG rescue inactive, KCNK3 block inactive, KCNQ1 inh inactive, KCNK9 inh inactive, KCNQ1 act inactive and Kir21 block inactive.
Cc1ccc(Cc2ccccc2C(=O)O)cc1 was read as KCNK3 block inactive.
For Cn1cc(CN2CCN(c3ccc(Cl)cn3)CC2)c(-c2ccccc2F)n1 the results were hERG rescue inactive, KCNK3 block inactive, KCNQ1 inh inactive, KCNK9 inh inactive, KCNQ1 act inactive, Kir21 block inactive, KCNK9 block conf inactive, Kir21 sel inactive and HEK293 Tl ctr inactive.

Screening results deposited in PubChem BioAssay by Johns Hopkins Ion Channel Center.
